The term GI50 denotes the concentration giving 50% growth inhibition. Lower therefore signals more potent growth inhibition.

Experimental findings from ChEMBL document CHEMBL1151913, “Preparation of novel (Z)-4-ylidenebenzo[b]furo[3,2-d][1,3]oxazines and their biological activity” (2009) are described below.

For experiment [1], the system named is MIA PaCa-2. Nature of the experiment: Growth inhibition of human MIAPaCa2 cells after 72 hrs by Alamar Blue assay. To be noted: MIA PaCa-2, 72 h. In kind it is functional. The essentials: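 MIA PaCa-2 grown in D-MEM with 10% FCS and antibiotic-antimycotic; 1 × 10^4 cells/well seeded, 24 h at 37 °C, 5% CO2; medium replaced with drug-containing medium (final DMSO ≤0.25%) in triplicate wells, 72 h continuous exposure; alamarBlue added for further 3 h.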
(The colour change of resazurin is a common sign of viable cells or microbes.)

The subject of experiment [2] is MCF7. Nature of the experiment: Growth inhibition of human MCF7 cells after 72 hrs by Alamar Blue assay. In kind it is functional. To be noted: MCF7, 72 h. Summed up: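 MCF-7 grown in E-MEM with 10% FCS and antibiotic-antimycotic; 1 × 10^4 cells/well seeded, 24 h at 37 °C, 5% CO2; medium replaced with drug-containing medium (final DMSO ≤0.25%) in triplicate wells, 72 h continuous exposure; alamarBlue added for further 3 h.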

The test system of experiment [3] is Osteoblast. The experiment is described as follows: Anti-osteoclastic bone resorption activity in ddY mouse calvarial osteoblasts assessed as inhibition of PGE2-stimulated resorption pit formation relative to 17-beta-estradiol. In kind it is functional, cell-based. The essentials:
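Osteoclasts generated by 7-day coculture of preconfluent calvarial osteoblasts (1–2 day old ddY mice) with fresh bone marrow cells (5 week-old male ddY mice) on collagen-coated dish in α-MEM (pH 7.0), 10% FCS, 10 nM calcitriol, 1.0 μM PGE2; collagenase-released cells plated on dentin slices with 10 nM E2 or compounds, 2 days; pits counted after toluidine blue staining.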

Structures are written as SMILES. Active and inactive are the calls of the source. No cut-off for these calls is given here.

For `CCOC(=O)/C=C/C=C1\OC(/C=C(\Cl)c2ccc(Cl)cc2)=Nc2c1oc1ccc(Br)cc21`, the GI50 in experiment [1] and in experiment [2] was more than 10 µM throughout.
Regarding `C/C=C/C1=Nc2c(oc3ccc(Br)cc23)/C(=C/C=O)O1`, in experiment [3], the outcome was inactive.
In the case of `O=c1[nH]cc(F)c(=O)[nH]1` [FLUOROURACIL], the GI50 in experiment [1] and in experiment [2] was more than 10 µM throughout.
On to `CCN(CC)C(=O)/C=C/C=C1\OC(/C=C/c2ccccc2)=Nc2c1oc1ccc(Br)cc21`, for which the outcome in experiment [3] was inactive.
As to `CCOP(=O)(OCC)/C(=C/C=C1\OC(/C=C/c2ccccc2)=Nc2c1oc1ccc(Br)cc21)c1ccc(Cl)cc1`, in experiment [3], the outcome was Active.
Consider `CCOC(=O)/C=C/C=C1\OC(/C=C/c2ccccc2)=Nc2c1oc1ccc(Br)cc21`, for which the outcome in experiment [3] was Active.
For the compound `COc1ccc(CCNC(=O)/C=C/C=C2\OC(/C=C/c3ccccc3)=Nc3c2oc2ccc(Br)cc32)cc1OC`, the result in experiment [3] was inactive.
For the compound `COc1cccc2c3c(oc12)/C(=C/C=O)OC(/C=C/C=C(/Cl)c1ccc(F)cc1)=N3`, the GI50 in experiment [1] is more than 10 µM; in experiment [2], 7.14 µM.
As to `O=C(/C=C/C=C1\OC(/C=C/c2ccccc2)=Nc2c1oc1ccc(Br)cc21)N1CCOCC1`, the outcome in experiment [3] was inactive.
On to `O=C/C=C1\OC(/C=C/c2ccccc2)=Nc2c1oc1ccc(Br)cc21`, for which, in experiment [3], the outcome was inactive.
For `COc1cccc2c3c(oc12)/C(=C/C=C/C(=O)N1CCOCC1)OC(/C=C/c1ccccc1)=N3`, the GI50 in experiment [1] was 5.34 µM; in experiment [2], more than 10 µM.
